Results as given in ChEMBL document CHEMBL1208768, “Synthesis, selective anti-Helicobacter pylori activity, and cytotoxicity of novel N-substituted-2-oxo-2H-1-benzopyran-3-carboxamides” (Bioorg Med Chem Lett, 2010).
Converted amounts (≈) assume the structure as drawn. The source made the active and inactive calls. No cut-off for these calls is given here.

Tests used:
[1] = test system: Proteus vulgaris; assay: Antibacterial activity against Proteus vulgaris after 18 to 22 hrs by broth microdilution method; format: functional
Method in brief: (§1)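 Clinical respiratory-tract isolates from patients, subcultured for purity and identified conventionally. Broth microdilution per NCCLS in Mueller–Hinton II broth; each plate had growth controls (bacteria, no compound) and medium-only controls. Incubation 18–22 h at 35 °C. MIC taken as the lowest concentration giving complete growth inhibition by unaided eye.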

[2] = test system: Helicobacter pylori; assay: Antibacterial activity against Helicobacter pylori ATCC 43504 clinical isolates after 72 hrs by agar dilution method; format: functional; conditions: ATCC 43504, 72 h
Method in brief: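 Agar dilution per NCCLS. Twenty clinical strains from duodenal ulcer or gastritis patients, with ATCC 43504 as control in each session, were subcultured twice on Columbia agar plus 10% horse serum and 0.25% yeast extract (72 h, 37 °C, 10% CO₂). Inoculum of 0.5 McFarland in Wilkins Chalgren broth, about 5 × 10⁵ CFU/spot by Steer's replicator. Plates held twofold compound dilutions down to 0.0039 µg/mL and were incubated 72 h at 37 °C, 10% CO₂. MIC was the lowest concentration inhibiting visible growth.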

[3] = test system: Staphylococcus haemolyticus; assay: Antibacterial activity against Staphylococcus haemolyticus after 18 to 22 hrs by broth microdilution method; format: functional; method in brief: as §1
[4] = test system: Helicobacter pylori; assay: Antibacterial activity against metronidazole-resistant Helicobacter pylori isolate 8 after 72 hrs by agar dilution method; format: functional; conditions: isolate 8, 72 h
Method in brief: (§2)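 H. pylori clinical isolates (ATCC 43504 control each session) stored at -80 °C and subcultured twice on Columbia agar with 10% horse serum and 0.25% yeast extract. Suspensions of 0.5 McFarland were spotted by Steer's replicator at about 5 × 10⁵ CFU/spot onto agar with twofold compound dilutions. Plates were incubated 72 h at 37 °C in 10% CO₂. MIC was the lowest concentration without visible growth.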

[5] = Cytotoxicity against human EAhy926 cells assessed as cell survival at 0.5 ug/mL after 24 hrs by trypan blue exclusion assay; format: cell-based, EA.hy 926; conditions: read-out: Survival
Method in brief: (§3)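 EAhy cells in DMEM (high glucose) with 10% FBS, at 1 × 10⁵/mL in exponential growth and 60–70% confluent, were exposed 24 h at 37 °C to compounds from DMSO stocks (final DMSO ≤0.5%). Controls were cells alone or with DMSO, and 1 mM sodium nitroprusside as positive control. Cells were scraped, mixed 1:1 with 0.4% Trypan blue and counted on a hemocytometer by two operators. Result given as % viable cells.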

[6] = test system: Helicobacter pylori; assay: Antibacterial activity against metronidazole-resistant Helicobacter pylori isolate 1 after 72 hrs by agar dilution method; format: functional; conditions: isolate 1, 72 h; method in brief: as §2
[7] = Cytotoxicity against human EAhy926 cells assessed as cell survival at 50 ug/mL after 24 hrs by trypan blue exclusion assay; format: cell-based, EA.hy 926; conditions: read-out: Survival; method in brief: as §3
[8] = test system: Klebsiella pneumoniae; assay: Antibacterial activity against Klebsiella pneumoniae after 18 to 22 hrs by broth microdilution method; format: functional; method in brief: as §1
[9] = test system: Staphylococcus hominis; assay: Antibacterial activity against Staphylococcus hominis after 18 to 22 hrs by broth microdilution method; format: functional; method in brief: as §1
[10] = test system: Citrobacter freundii; assay: Antibacterial activity against Citrobacter freundii after 18 to 22 hrs by broth microdilution method; format: functional; method in brief: as §1
[11] = test system: Staphylococcus epidermidis; assay: Antibacterial activity against Staphylococcus epidermidis after 18 to 22 hrs by broth microdilution method; format: functional; method in brief: as §1
[12] = test system: Enterococcus faecalis; assay: Antibacterial activity against Streptococcus faecalis after 18 to 22 hrs by broth microdilution method; format: functional; method in brief: as §1
[13] = Cytotoxicity against human EAhy926 cells assessed as cell survival at 0.05 ug/mL after 24 hrs by trypan blue exclusion assay; format: cell-based, EA.hy 926; conditions: read-out: Survival; method in brief: as §3
[14] = test system: Staphylococcus aureus; assay: Antibacterial activity against Staphylococcus aureus after 18 to 22 hrs by broth microdilution method; format: functional; method in brief: as §1
[15] = test system: [Candida] sake; assay: Antifungal activity against Candida sake after 24 hrs by broth microdilution method; format: functional; conditions: Fermentozyma sake
Method in brief: (§4)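 Candida isolates from respiratory-tract specimens, tested by NCCLS broth microdilution in Sabouraud dextrose broth. Serial compound dilutions inoculated to 10³/mL, with fungus-only and medium-only controls. Incubated 24 h at 37 °C. MIC was the lowest concentration with complete visible growth inhibition.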

[16] = test system: AGS; assay: Antiinflammatory activity in human AGS cells assessed as inhibition of IL-8 production at 0.5 ug/mL after 24 hrs; format: functional, cell-based
Method in brief: (§5)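 AGS gastric adenocarcinoma cells were grown in F-12K with 10% FBS. They were seeded at 1 × 10⁵/mL for 24 h, preincubated 1 h with compound at 5 or 0.5 µg/mL, then exposed to H. pylori.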

[17] = test system: Klebsiella oxytoca; assay: Antibacterial activity against Klebsiella oxytoca after 18 to 22 hrs by broth microdilution method; format: functional; method in brief: as §1
[18] = test system: Enterobacter; assay: Antibacterial activity against Enterobacter after 18 to 22 hrs by broth microdilution method; format: functional; method in brief: as §1
[19] = Cytotoxicity against human EAhy926 cells assessed as cell survival at 5 ug/mL after 24 hrs by MTT assay; format: cell-based, EA.hy 926; conditions: read-out: Survival
[20] = Cytotoxicity against human EAhy926 cells assessed as cell survival at 0.5 ug/mL after 24 hrs by MTT assay; format: cell-based, EA.hy 926; conditions: read-out: Survival
[21] = test system: Helicobacter pylori; assay: Antibacterial activity against metronidazole-resistant Helicobacter pylori isolate 20 after 72 hrs by agar dilution method; format: functional; conditions: isolate 20, 72 h; method in brief: as §2
[22] = test system: AGS; assay: Antiinflammatory activity in human AGS cells assessed as inhibition of IL-8 production at 5 ug/mL after 24 hrs; format: functional, cell-based; method in brief: as §5
[23] = test system: AGS (Homo sapiens); assay: Cytotoxicity against human AGS cells assessed as cell survival at 50 ug/mL after 24 hrs by MTT assay
[24] = test system: Candida albicans; assay: Antifungal activity against Candida albicans after 24 hrs by broth microdilution method; format: functional; method in brief: as §4
[25] = test system: Helicobacter pylori; assay: Antibacterial activity against metronidazole-resistant Helicobacter pylori isolate 18 after 72 hrs by agar dilution method; format: functional; conditions: isolate 18, 72 h; method in brief: as §2
[26] = test system: Klebsiella aerogenes; assay: Antibacterial activity against Enterobacter aerogenes after 18 to 22 hrs by broth microdilution method; format: functional; method in brief: as §1
[27] = test system: Escherichia coli; assay: Antibacterial activity against Escherichia coli after 18 to 22 hrs by broth microdilution method; format: functional; method in brief: as §1
[28] = Cytotoxicity against human EAhy926 cells assessed as cell survival at 5 ug/mL after 24 hrs by trypan blue exclusion assay; format: cell-based, EA.hy 926; conditions: read-out: Survival; method in brief: as §3
[29] = test system: Helicobacter pylori; assay: Antibacterial activity against metronidazole-resistant Helicobacter pylori NCTC 11637 after 72 hrs by agar dilution method; format: functional; conditions: NCTC 11637, 72 h; method in brief: as §2
[30] = test system: Pichia kudriavzevii; assay: Antifungal activity against Candida krusei after 24 hrs by broth microdilution method; format: functional; method in brief: as §4

SMILES	MIC [1] [µg/mL]	MIC50 [2] [µg/mL]	MIC90 [2] [µg/mL]	MIC [3] [µg/mL]	MIC [4] [µg/mL]	viability at 24 h, 0.5 ug/mL [5] [%]	MIC [6] [µg/mL]	viability at 24 h, 50 ug/mL [7] [%]	MIC [8] [µg/mL]	MIC [9] [µg/mL]	MIC [10] [µg/mL]	MIC [11] [µg/mL]	MIC [12] [µg/mL]	viability at 24 h, 0.05 ug/mL [13] [%]	MIC [14] [µg/mL]	MIC [15] [µg/mL]	inhibition [16]	MIC [17] [µg/mL]	MIC [18] [µg/mL]	viability at 24 h, 5 ug/mL [19] [%]	also measured
CCOC(=O)c1ccc(NC(=O)c2cc3cc(OC)ccc3oc2=O)cc1	> 128	4 (≈ 10.9 µM)	8 (≈ 21.8 µM)	> 128	4 (≈ 10.9 µM)	67	8 (≈ 21.8 µM)	36	> 128	> 128	> 128	> 128	> 128	72	> 128	> 128	inactive	> 128	> 128	58	viability at 24 h, 0.5 ug/mL [20]: 98%; MIC [21]: 4 µg/mL (≈ 10.9 µM); inhibition [22]: inactive; viability at 24 h, 50 ug/mL [23]: 41%; MIC [24]: > 128 µg/mL; MIC [25]: 4 µg/mL (≈ 10.9 µM); MIC [26]: > 128 µg/mL; MIC [27]: > 128 µg/mL; viability at 24 h, 5 ug/mL [28]: 42%; MIC [29]: 4 µg/mL (≈ 10.9 µM); MIC [30]: > 128 µg/mL
O=C(O)c1ccc(NC(=O)c2cc3ccc(O)cc3oc2=O)cc1	> 128	8 (≈ 24.6 µM)	16 (≈ 49.2 µM)	> 128	4 (≈ 12.3 µM)	93	8 (≈ 24.6 µM)	82	> 128	> 128	> 128	> 128	> 128	98	> 128	> 128	inactive	> 128	> 128	99	viability at 24 h, 0.5 ug/mL [20]: 99%; MIC [21]: 8 µg/mL (≈ 24.6 µM); inhibition [22]: inactive; viability at 24 h, 50 ug/mL [23]: 77%; MIC [24]: > 128 µg/mL; MIC [25]: 8 µg/mL (≈ 24.6 µM); MIC [26]: > 128 µg/mL; MIC [27]: > 128 µg/mL; viability at 24 h, 5 ug/mL [28]: 92%; MIC [29]: 8 µg/mL (≈ 24.6 µM); MIC [30]: > 128 µg/mL
CCOC(=O)c1ccc(NC(=O)c2cc3cc(C)ccc3oc2=O)cc1	> 128	4 (≈ 11.4 µM)	8 (≈ 22.8 µM)	> 128	8 (≈ 22.8 µM)	77	8 (≈ 22.8 µM)	14	> 128	> 128	> 128	> 128	> 128	80	> 128	> 128	inactive	> 128	> 128	81	viability at 24 h, 0.5 ug/mL [20]: 99%; MIC [21]: 2 µg/mL (≈ 5.69 µM); inhibition [22]: inactive; viability at 24 h, 50 ug/mL [23]: 63%; MIC [24]: > 128 µg/mL; MIC [25]: 2 µg/mL (≈ 5.69 µM); MIC [26]: > 128 µg/mL; MIC [27]: > 128 µg/mL; viability at 24 h, 5 ug/mL [28]: 59%; MIC [29]: 4 µg/mL (≈ 11.4 µM); MIC [30]: > 128 µg/mL
